From ChEMBL document CHEMBL3797175, “Discovery of 6-(difluoro(6-(4-fluorophenyl)-[1,2,4]triazolo[4,3-b][1,2,4]triazin-3-yl)methyl)quinoline as a highly potent and selective c-Met inhibitor” (Eur J Med Chem, 2016)
Active and inactive are the calls of the source. The rule behind the calls is not given here.

Legend:
[1] = Half life in Sprague-Dawley rat at 2 mg/kg, iv administered as single dose; type: ADME, organism-based; details: in vivo
How it was run: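 Male Sprague Dawley rats (n=3), single dose. iv 2 mg/kg in 1% DMA/9% Cremophor/90% saline. po 10 mg/kg in 0.5% CMC-Na. Where iv was 10 mg/kg: 10% DMSO/10% Tween 80/80% (40% PEG40); po in that case in 10% DMSO/5% Tween 80/85% saline.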

[2] = molecular target: ALK tyrosine kinase receptor (Homo sapiens) (UniProt Q9UM73); test: Inhibition of recombinant ALK (unknown origin) using poly (Glu, Tyr) 4:1 as substrate at 1000 nM incubated for 60 mins by ELISA relative to control
How it was run: (§1)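 Recombinant tyrosine kinases assayed on wells precoated with poly(Glu,Tyr)4:1 (20 µg/mL). ATP 10 µmol/L in HEPES pH 7.4 buffer with MgCl2, MnCl2, Na3VO4 and DTT; compound in 1% DMSO, 1% DMSO as control. Reaction 60 min at 37 °C. Phosphotyrosine detected with PY99 and HRP anti-mouse, o-phenylenediamine, A490. Inhibition % relative to control; two experiments.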

[3] = molecular target: Platelet-derived growth factor receptor alpha (Homo sapiens) (UniProt P16234); test: Inhibition of recombinant PDGFRalpha (unknown origin) using poly (Glu, Tyr) 4:1 as substrate at 1000 nM incubated for 60 mins by ELISA relative to control; how it was run: as §1
[4] = Selectivity ratio of IC50 for human AGS cells to IC50 for mouse BAF3 cells expressing TPR-MET; type: ADME, cell-based
How it was run: (§2)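 Both IC50s in each ratio come from one proliferation assay. Cells were seeded and exposed the next day to a range of concentrations for 72 h, then read by SRB or MTT. IC50s were fitted by four-parameter concentration–response, with each concentration at least in triplicate and at least 2 experiments. BaF3/TPR-Met is murine pre-B BaF3 transfected with TPR-MET and puromycin-selected.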

[5] = Selectivity ratio of IC50 for human SNU1 cells to IC50 for human EBC1 cells; type: ADME, cell-based
[6] = Selectivity ratio of IC50 for human SNU1 cells to IC50 for mouse BAF3 cells expressing TPR-MET; type: ADME, cell-based
[7] = molecular target: Vascular endothelial growth factor receptor 2 (Homo sapiens) (UniProt P35968); test: Inhibition of recombinant KDR (unknown origin) using poly (Glu, Tyr) 4:1 as substrate at 1000 nM incubated for 60 mins by ELISA relative to control; how it was run: as §1
[8] = molecular target: Receptor-type tyrosine-protein kinase FLT3 (Homo sapiens) (UniProt P36888); test: Inhibition of recombinant FLT3 (unknown origin) using poly (Glu, Tyr) 4:1 as substrate at 1000 nM incubated for 60 mins by ELISA relative to control; how it was run: as §1
[9] = molecular target: T1, TPR/MET fusion protein (Mus musculus) (UniProt P16056+F6ZDS4); test: Inhibition of TPR-MET in mouse BAF3 cells assessed as reduction in AKT phosphorylation at Serine 473 at 10 nM after 1 hr by Western blot analysis; type: cell-based
How it was run: (§3)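 BaF3 stably expressing TPR-MET (puromycin-selected), grown with IL-3-conditioned medium. Treated 1 h at 37 °C, lysed in SDS sample buffer. 10% SDS-PAGE and immunoblot for phospho-c-Met, phospho-ERK1/2, phospho-AKT and totals; ECL detection.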

[10] = molecular target: T1, TPR/MET fusion protein (Mus musculus); test: Inhibition of TPR-MET in mouse BAF3 cells assessed as reduction in ERK phosphorylation at Tyrosine 204 at 10 nM after 1 hr by Western blot analysis; type: cell-based; how it was run: as §3
[11] = Antiproliferative activity against human NCI-HCC827 cells after 72 hrs by SRB or MTT assay; type: functional, cell-based; details: HCC827, 72 h
How it was run: (§4)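 Cells seeded, exposed next day to a range of concentrations for 72 h. Growth read by sulforhodamine B or MTT. IC50 from four-parameter concentration-response fit. Each concentration tested at least in triplicate, with at least 2 experiments.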

NCI-H1299 = test: Antiproliferative activity against human NCI-H1299 cells after 72 hrs by SRB or MTT assay; type: functional, cell-based; details: NCI-H1299, 72 h; how it was run: as §4
[12] = Antiproliferative activity against human NCI-H3122 cells after 72 hrs by SRB or MTT assay; type: functional, cell-based; details: NCI-H3122, 72 h; how it was run: as §4
NCI-H226 = test: Antiproliferative activity against human NCI-H226 cells after 72 hrs by SRB or MTT assay; type: functional, cell-based; details: NCI-H226, 72 h; how it was run: as §4
[13] = Antiproliferative activity against human BGC823 cells after 72 hrs by SRB or MTT assay; type: functional, cell-based; details: BGC-823, 72 h; how it was run: as §4
[14] = Antiproliferative activity against human SNU16 cells after 72 hrs by SRB or MTT assay; type: functional, cell-based; details: SNU-16, 72 h; how it was run: as §4
SNU1 = test: Antiproliferative activity against human SNU1 cells after 72 hrs by SRB or MTT assay; type: functional, cell-based; details: SNU1, 72 h; how it was run: as §4
[15] = molecular target: Hepatocyte growth factor receptor (Canis lupus familiaris) (UniProt Q75ZY9); test: Inhibition of c-Met in MDCK cells assessed as inhibition of HGF-induced branching morphogenesis at 0.4 to 10 nM after 5 days by microscopic analysis; type: cell-based
How it was run: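 MDCK cells (2×10^4/mL) mixed 1:1 with collagen I and gelled 60 min at 37 °C. HGF (100 ng/mL) added with or without compound at various concentrations in growth medium. Medium renewed every 2 d; branching imaged by microscopy after 5 d. Three independent experiments.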

[16] = Selectivity ratio of IC50 for human PANC1 cells to IC50 for human MKN45 cells; type: ADME, cell-based; details: panc-1
How it was run: (§5)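 Each cell line was seeded in 96-well plates, then exposed the next day to a range of compound concentrations for 72 h. Growth was read by SRB or MTT assay, and IC50 was fitted by a four-parameter concentration-response curve. Each concentration was run at least in triplicate, in at least 2 experiments. BaF3/TPR-Met are murine pre-B BaF3 cells transfected with TPR-MET cDNA and selected in puromycin.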

[17] = Selectivity ratio of IC50 for human HCT116 cells to IC50 for human EBC1 cells; type: ADME, cell-based; details: hct-116; how it was run: as §2
[18] = Selectivity ratio of IC50 for human NCI-HCC827 cells to IC50 for human EBC1 cells; type: ADME, cell-based; how it was run: as §2
[19] = Selectivity ratio of IC50 for human NCI-HCC827 cells to IC50 for mouse BAF3 cells expressing TPR-MET; type: ADME, cell-based; how it was run: as §5
[20] = Selectivity ratio of IC50 for human NCI-H596 cells to IC50 for human EBC1 cells; type: ADME, cell-based; how it was run: as §2
[21] = Selectivity ratio of IC50 for human NCI-H596 cells to IC50 for human MKN45 cells; type: ADME, cell-based; details: mkn-45; how it was run: as §2
[22] = Selectivity ratio of IC50 for human NCI-H596 cells to IC50 for mouse BAF3 cells expressing TPR-MET; type: ADME, cell-based; how it was run: as §2
[23] = Selectivity ratio of IC50 for human NCI-H460 cells to IC50 for human EBC1 cells; type: ADME, cell-based; how it was run: as §2
[24] = Selectivity ratio of IC50 for human NCI-H460 cells to IC50 for mouse BAF3 cells expressing TPR-MET; type: ADME, cell-based; how it was run: as §2
[25] = Selectivity ratio of IC50 for human NCI-H226 cells to IC50 for human MKN45 cells; type: ADME, cell-based; how it was run: as §2

T1 sequence (F6ZDS4 whole entry partner, the tested form may be a part): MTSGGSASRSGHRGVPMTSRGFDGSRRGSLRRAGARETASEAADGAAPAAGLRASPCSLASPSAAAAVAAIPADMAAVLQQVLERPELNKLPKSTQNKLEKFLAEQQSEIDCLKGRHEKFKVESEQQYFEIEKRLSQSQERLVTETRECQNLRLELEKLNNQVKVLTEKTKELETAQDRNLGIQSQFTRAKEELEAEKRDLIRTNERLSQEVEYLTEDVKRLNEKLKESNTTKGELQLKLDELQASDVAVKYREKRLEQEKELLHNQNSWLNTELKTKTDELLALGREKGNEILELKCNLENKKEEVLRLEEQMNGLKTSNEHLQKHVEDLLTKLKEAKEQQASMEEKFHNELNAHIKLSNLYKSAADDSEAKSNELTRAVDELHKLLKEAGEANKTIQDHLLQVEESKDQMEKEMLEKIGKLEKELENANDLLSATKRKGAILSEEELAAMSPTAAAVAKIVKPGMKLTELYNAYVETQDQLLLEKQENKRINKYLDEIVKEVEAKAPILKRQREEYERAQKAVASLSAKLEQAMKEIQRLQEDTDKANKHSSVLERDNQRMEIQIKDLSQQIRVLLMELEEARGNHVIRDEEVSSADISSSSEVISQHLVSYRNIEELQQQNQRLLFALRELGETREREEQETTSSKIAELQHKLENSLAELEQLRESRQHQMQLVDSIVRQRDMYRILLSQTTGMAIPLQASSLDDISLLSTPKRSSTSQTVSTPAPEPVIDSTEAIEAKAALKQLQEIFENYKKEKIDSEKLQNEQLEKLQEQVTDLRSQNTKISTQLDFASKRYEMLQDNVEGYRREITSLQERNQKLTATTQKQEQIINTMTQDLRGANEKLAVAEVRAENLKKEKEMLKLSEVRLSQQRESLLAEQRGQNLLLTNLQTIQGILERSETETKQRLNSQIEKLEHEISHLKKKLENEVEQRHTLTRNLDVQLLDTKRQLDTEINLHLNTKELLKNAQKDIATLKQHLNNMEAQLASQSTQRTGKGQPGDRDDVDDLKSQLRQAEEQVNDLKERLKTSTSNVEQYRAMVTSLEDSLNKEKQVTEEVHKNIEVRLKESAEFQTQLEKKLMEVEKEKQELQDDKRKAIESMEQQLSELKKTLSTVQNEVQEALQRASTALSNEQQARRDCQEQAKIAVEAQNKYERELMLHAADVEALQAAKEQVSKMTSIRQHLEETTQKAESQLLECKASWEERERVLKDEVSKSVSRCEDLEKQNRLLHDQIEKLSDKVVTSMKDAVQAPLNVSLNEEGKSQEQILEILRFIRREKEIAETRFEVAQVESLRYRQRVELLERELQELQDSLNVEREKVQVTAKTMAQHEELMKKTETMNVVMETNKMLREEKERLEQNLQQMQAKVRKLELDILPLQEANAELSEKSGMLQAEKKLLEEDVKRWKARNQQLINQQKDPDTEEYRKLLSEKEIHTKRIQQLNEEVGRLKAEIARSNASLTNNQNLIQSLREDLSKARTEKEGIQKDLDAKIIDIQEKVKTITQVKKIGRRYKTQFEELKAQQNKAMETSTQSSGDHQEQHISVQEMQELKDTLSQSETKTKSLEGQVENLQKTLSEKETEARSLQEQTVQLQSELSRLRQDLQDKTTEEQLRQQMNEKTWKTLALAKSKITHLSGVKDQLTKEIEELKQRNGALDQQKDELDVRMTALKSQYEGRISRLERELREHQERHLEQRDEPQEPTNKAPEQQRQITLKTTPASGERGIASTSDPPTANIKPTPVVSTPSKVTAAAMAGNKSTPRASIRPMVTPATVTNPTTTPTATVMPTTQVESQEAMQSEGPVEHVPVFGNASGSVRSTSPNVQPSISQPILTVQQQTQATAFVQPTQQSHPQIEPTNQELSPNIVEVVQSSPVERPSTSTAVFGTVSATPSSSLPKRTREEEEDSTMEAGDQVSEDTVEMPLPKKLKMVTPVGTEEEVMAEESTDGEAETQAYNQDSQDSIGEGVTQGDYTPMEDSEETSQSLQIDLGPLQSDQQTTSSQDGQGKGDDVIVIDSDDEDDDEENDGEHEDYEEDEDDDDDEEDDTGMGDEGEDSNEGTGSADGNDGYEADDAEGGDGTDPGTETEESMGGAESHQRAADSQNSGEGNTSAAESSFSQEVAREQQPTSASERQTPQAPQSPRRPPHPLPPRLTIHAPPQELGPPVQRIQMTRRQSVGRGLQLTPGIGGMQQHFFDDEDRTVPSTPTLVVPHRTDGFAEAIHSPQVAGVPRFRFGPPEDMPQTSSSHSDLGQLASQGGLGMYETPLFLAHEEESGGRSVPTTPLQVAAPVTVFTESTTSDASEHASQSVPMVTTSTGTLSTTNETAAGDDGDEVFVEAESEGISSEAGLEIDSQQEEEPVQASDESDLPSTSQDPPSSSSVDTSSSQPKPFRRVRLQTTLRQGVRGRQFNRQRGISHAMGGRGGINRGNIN
T1 sequence (P16056 25-1379 limits assumed): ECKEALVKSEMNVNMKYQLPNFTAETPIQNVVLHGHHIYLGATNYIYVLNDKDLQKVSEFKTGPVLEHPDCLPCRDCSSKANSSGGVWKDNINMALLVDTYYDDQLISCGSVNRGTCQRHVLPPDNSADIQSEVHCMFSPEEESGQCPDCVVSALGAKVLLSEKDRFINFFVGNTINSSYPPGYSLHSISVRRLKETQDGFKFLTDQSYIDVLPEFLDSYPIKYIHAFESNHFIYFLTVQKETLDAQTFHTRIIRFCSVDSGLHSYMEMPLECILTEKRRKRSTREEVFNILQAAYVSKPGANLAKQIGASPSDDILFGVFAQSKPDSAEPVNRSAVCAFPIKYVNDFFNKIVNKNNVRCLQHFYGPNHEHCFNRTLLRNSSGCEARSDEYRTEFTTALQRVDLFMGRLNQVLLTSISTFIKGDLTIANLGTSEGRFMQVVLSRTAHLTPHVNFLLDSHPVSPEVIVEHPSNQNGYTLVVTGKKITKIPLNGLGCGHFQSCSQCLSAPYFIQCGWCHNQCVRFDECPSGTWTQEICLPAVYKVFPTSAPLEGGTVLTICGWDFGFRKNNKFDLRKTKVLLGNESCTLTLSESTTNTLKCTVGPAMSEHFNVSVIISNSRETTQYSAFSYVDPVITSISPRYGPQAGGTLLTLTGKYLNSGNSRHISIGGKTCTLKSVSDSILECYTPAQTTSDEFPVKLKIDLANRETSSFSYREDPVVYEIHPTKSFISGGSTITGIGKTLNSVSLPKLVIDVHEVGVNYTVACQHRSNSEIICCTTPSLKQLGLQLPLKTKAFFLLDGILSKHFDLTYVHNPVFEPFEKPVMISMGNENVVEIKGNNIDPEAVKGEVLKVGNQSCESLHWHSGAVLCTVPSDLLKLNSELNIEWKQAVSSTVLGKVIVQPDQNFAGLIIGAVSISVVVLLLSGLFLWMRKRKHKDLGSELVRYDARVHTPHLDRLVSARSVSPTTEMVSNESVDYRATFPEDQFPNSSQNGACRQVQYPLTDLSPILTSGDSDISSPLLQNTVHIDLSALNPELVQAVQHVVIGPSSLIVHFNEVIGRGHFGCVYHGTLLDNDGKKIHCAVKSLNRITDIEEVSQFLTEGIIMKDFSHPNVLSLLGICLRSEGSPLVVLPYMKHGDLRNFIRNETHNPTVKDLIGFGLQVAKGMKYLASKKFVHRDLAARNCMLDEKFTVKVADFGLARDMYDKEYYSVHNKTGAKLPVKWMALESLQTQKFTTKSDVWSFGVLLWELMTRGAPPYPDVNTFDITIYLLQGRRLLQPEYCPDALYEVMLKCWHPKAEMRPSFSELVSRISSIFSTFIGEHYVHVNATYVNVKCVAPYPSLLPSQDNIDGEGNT
Chain of Receptor-type tyrosine-protein kinase FLT3 (Homo sapiens) (P36888 whole entry, the tested form may be a part): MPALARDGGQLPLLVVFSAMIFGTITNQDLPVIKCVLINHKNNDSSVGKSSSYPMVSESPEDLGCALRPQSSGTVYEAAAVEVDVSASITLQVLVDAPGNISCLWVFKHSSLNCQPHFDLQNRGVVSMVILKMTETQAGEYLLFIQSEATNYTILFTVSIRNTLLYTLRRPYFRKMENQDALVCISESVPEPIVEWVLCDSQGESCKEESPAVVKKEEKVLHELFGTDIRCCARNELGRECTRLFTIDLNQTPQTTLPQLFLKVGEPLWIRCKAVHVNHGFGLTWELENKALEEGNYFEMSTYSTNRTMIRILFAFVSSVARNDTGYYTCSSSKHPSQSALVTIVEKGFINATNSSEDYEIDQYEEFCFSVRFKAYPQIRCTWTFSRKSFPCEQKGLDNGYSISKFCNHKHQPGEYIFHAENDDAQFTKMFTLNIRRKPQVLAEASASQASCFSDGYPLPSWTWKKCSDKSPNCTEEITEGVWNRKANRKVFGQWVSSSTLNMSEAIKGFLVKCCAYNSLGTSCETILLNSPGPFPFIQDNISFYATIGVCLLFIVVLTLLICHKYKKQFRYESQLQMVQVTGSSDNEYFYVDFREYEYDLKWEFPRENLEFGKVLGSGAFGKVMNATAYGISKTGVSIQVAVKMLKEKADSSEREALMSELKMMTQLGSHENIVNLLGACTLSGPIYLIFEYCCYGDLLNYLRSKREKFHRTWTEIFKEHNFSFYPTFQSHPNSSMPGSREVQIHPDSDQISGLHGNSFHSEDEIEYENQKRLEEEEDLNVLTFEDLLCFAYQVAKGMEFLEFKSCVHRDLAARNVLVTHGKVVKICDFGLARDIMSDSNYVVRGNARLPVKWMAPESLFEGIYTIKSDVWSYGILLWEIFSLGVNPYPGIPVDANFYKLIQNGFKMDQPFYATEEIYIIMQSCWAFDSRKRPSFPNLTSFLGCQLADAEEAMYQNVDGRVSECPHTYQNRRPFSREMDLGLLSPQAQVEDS

Question: Which results are given for `Fc1ccc(-c2cnc3nnc(C(F)(F)c4ccc5ncccc5c4)n3n2)cc1`?
Answer: half-life [1]: 1.23 h; inhibition [2]: 2.1%; inhibition [3]: 31.4%; Ratio IC50 [4]: 10000; Ratio IC50 [5]: 10000; Ratio IC50 [6]: 10000; inhibition [7]: 15.3%; inhibition [8]: 12.3%; inhibition [9]: Active; inhibition [10]: Active; IC50 [11]: > 10 µM; IC50 (NCI-H1299): > 10 µM; IC50 [12]: > 10 µM; IC50 (NCI-H226): > 10 µM; IC50 [13]: > 10 µM; IC50 [14]: > 10 µM; IC50 (SNU1): > 10 µM; inhibition [15]: Active; Ratio IC50 [16]: 10000; Ratio IC50 [17]: 10000; Ratio IC50 [18]: 10000; Ratio IC50 [19]: 10000; Ratio IC50 [20]: 10000; Ratio IC50 [21]: 10000; Ratio IC50 [22]: 10000; Ratio IC50 [23]: 10000; Ratio IC50 [24]: 10000; Ratio IC50 [25]: > 10000
